Structures are written as SMILES. Activity calls are given as the source filed them. No cut-off for these calls is given here.

These results are taken from ChEMBL document CHEMBL1649075, “Synthesis and biological evaluation of (6- and 7-phenyl) coumarin derivatives as selective nonsteroidal inhibitors of 17β-hydroxysteroid dehydrogenase type 1” (J Med Chem, 2011).

The subject of assay [1] is 17β-HSD1 (Homo sapiens). Nature of the assay: Displacement of [3H]estrone human recombinant 17beta-HSD1 expressed in Escherichia coli BL21 (DE3)-RIL at 6 uM by scintillation counting in presence of NADPH.
For assay [2], the system named is 17β-HSD1 (Homo sapiens). Nature of the assay: Displacement of [3H]estrone human recombinant 17beta-HSD1 expressed in Escherichia coli BL21 (DE3)-RIL at 0.6 uM by scintillation counting in presence of NADPH.
The target of assay [3] is T1, Estrogen receptor (Homo sapiens) (UniProt P03372).
T1 sequence (whole entry): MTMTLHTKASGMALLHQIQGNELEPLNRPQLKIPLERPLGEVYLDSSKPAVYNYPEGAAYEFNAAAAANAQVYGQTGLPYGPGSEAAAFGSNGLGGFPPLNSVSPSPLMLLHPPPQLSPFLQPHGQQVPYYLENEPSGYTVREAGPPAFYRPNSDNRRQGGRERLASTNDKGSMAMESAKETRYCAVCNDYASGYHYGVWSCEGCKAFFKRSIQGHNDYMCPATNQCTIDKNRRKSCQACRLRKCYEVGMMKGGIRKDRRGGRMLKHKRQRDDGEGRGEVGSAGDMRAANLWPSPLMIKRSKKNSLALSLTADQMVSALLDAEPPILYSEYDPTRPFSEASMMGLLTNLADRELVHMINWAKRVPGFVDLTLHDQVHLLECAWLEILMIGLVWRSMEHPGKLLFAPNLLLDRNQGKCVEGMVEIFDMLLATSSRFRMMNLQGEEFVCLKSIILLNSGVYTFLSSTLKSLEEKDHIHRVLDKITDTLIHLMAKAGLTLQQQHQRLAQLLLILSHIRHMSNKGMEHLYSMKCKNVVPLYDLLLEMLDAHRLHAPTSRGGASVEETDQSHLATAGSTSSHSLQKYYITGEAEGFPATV
Nature of the assay: Displacement of [3H]estradiol from human recombinant ERalpha after 16 hrs by liquid scintillation counting relative to estradiol. An outline of the steps:
(§1)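 Recombinant human ERα or ERβ (0.9 nM) was incubated with 9 nM [2,4,6,7-³H]-E2 and test compound (10^-9 to 10^-5 M) at 4 °C, for 18 h per methods (16 h per table footnote). Nonspecific binding was set with 6 μM E2. Complexes were bound to hydroxyapatite in Tris pH 7.5, washed four times, and counted by liquid scintillation. Runs were in triplicate. RBA = IC50(E2)/IC50(compound) × 100.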

Assay [4] concerns the target Estrogen receptor beta (Homo sapiens) (UniProt Q92731). Nature of the assay: Displacement of [3H]estradiol from human recombinant ERbeta after 16 hrs by liquid scintillation counting relative to estradiol. The procedure, abridged: as §1
For assay [5], the system named is 17β-HSD2 (Homo sapiens). Nature of the assay: Displacement of [3H]estradiol human recombinant 17beta-HSD2 expressed in Escherichia coli BL21 (DE3)-RIL at 6 uM by scintillation counting in presence of NAD+.
Assay [6] deals with 17β-HSD2 (Homo sapiens). Nature of the assay: Displacement of [3H]estradiol human recombinant 17beta-HSD2 expressed in Escherichia coli BL21 (DE3)-RIL at 0.6 uM by scintillation counting in presence of NAD+.
Assay [7] concerns 17β-HSD2 (Homo sapiens). Nature of the assay: Displacement of [3H]estradiol human recombinant 17beta-HSD2 expressed in Escherichia coli BL21 (DE3)-RIL at 60 uM by scintillation counting in presence of NAD+.

Sequence of Estrogen receptor beta (Homo sapiens) (Q92731 whole entry): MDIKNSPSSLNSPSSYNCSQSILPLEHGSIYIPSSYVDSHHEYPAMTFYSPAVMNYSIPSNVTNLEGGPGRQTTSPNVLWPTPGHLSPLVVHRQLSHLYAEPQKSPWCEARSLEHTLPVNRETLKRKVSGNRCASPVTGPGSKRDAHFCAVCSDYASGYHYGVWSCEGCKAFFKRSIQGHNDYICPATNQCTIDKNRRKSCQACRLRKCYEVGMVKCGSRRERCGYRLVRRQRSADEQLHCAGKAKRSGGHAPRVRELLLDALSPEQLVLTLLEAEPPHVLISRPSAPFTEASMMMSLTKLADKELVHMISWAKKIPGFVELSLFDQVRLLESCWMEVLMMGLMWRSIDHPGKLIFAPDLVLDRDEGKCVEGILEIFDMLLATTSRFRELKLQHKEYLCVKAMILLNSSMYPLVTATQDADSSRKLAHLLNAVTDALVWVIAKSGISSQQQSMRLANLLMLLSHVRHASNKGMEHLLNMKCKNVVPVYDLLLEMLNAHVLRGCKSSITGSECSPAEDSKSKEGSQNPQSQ

In the case of `CC(=O)c1cc2cc(-c3ccccc3)ccc2oc1=O`, the inhibition entry in the assay with 17β-HSD1 (Homo sapiens) [1] and with 17β-HSD1 (Homo sapiens) [2] was “inactive” in each case.
`CCOC(=O)c1cc2cc(-c3ccc(Cl)cc3)ccc2oc1=O`: the inhibition with 17β-HSD1 (Homo sapiens) [1] amounted to 14%; with 17β-HSD1 (Homo sapiens) [2], 10%.
On the same counts, the results for `CC(=O)c1cc2cc(-c3ccc(C)cc3)ccc2oc1=O` are “inactive” and “inactive”.
On the same counts, the results for `CCOC(=O)c1cc2ccc(-c3ccc(C)cc3)cc2oc1=O` are 9% and 11%.
On the same counts, the results for `O=c1ccc2cc(-c3ccc(Cl)cc3)ccc2o1` are 10% and “inactive”.
On to `C[C@]12CC[C@H]3C(=CCc4cc(O)ccc43)[C@@H]1CCC2=O`, for which the RBA in assay [3] amounted to 0.15%; in assay [4], 1.4%.
In the case of `CC(=O)c1cc2ccc(-c3ccc(F)cc3)cc2oc1=O`, the inhibition was determined as 13% in the assay with 17β-HSD1 (Homo sapiens) [1] and 6% with 17β-HSD1 (Homo sapiens) [2].
On the same counts, the results for `O=c1ccc2ccc(-c3ccc(O)cc3)cc2o1` are 43% and “inactive”.
With `COc1ccc(-c2ccc3oc(=O)ccc3c2)cc1`, the inhibition with 17β-HSD1 (Homo sapiens) [1] is 26%; in the assay on 17β-HSD1 (Homo sapiens) [2] it was 7%.
On the same counts, the results for `COc1ccc(-c2ccc3ccc(=O)oc3c2)cc1` are 10% and “inactive”.
Take `CC(=O)c1cc2cc(-c3ccc(Cl)cc3)ccc2oc1=O`: the inhibition result in the assay on 17β-HSD1 (Homo sapiens) [1] and with 17β-HSD1 (Homo sapiens) [2] was “inactive” each time.
Regarding `CCOC(=O)c1cc2cc(-c3ccc(OC)cc3)ccc2oc1=O`, the inhibition in the assay with 17β-HSD1 (Homo sapiens) [1] stood at 7%. In the assay with 17β-HSD1 (Homo sapiens) [2], the inhibition entry was “inactive”.
On the same counts, the results for `CCOC(=O)c1cc2cc(-c3ccccc3)ccc2oc1=O` are 21% and “inactive”.
On the same counts, the results for `Cc1ccc(-c2ccc3ccc(=O)oc3c2)cc1` are 29% and 10%.
Regarding `CC(=O)c1cc2ccc(OS(=O)(=O)C(F)(F)F)cc2oc1=O`, the inhibition in the assay on 17β-HSD1 (Homo sapiens) [1] is 100%; with 17β-HSD1 (Homo sapiens) [2], 60%. Also, the result in assay [3] and in assay [4] was inactive. Further, the inhibition result in the assay with 17β-HSD2 (Homo sapiens) [5] and with 17β-HSD2 (Homo sapiens) [6] was “inactive” in each case.
Regarding `CC(=O)c1cc2ccc(-c3ccc(Cl)cc3)cc2oc1=O`, the inhibition in the assay with 17β-HSD1 (Homo sapiens) [1] turned out to be 17%; in the assay on 17β-HSD1 (Homo sapiens) [2], 12%.
On to `CCOC(=O)c1cc2ccc(-c3ccc(Cl)cc3)cc2oc1=O`, for which the inhibition result in the assay on 17β-HSD1 (Homo sapiens) [1] and in the assay with 17β-HSD1 (Homo sapiens) [2] was “inactive” in each case.
On to `CCOC(=O)c1cc2ccc(-c3ccc(OC)cc3)cc2oc1=O`, for which the inhibition with 17β-HSD1 (Homo sapiens) [1] was 1%. Further, the inhibition entry in the assay on 17β-HSD1 (Homo sapiens) [2] was “inactive”.
For `O=c1ccc2cc(Br)ccc2o1`, the inhibition result in the assay on 17β-HSD1 (Homo sapiens) [1] and in the assay with 17β-HSD1 (Homo sapiens) [2] was “inactive” each time.
Turning to `O=c1ccc2cc(-c3ccccc3)ccc2o1`, in the assay on 17β-HSD1 (Homo sapiens) [1], the inhibition turned out to be 18%. Further, in the assay on 17β-HSD1 (Homo sapiens) [2], the inhibition result is “inactive”.
On the same counts, the results for `CCOC(=O)c1cc2cc(-c3ccc(F)cc3)ccc2oc1=O` are 21% and 21%.
The matching figures for `CCOC(=O)c1cc2cc(Br)ccc2oc1=O`: “inactive” and “inactive”.
As for `CCOC(=O)c1cc2ccc(-c3ccccc3)cc2oc1=O`, the inhibition in the assay on 17β-HSD1 (Homo sapiens) [1] worked out at 7%. Further, the inhibition result in the assay on 17β-HSD1 (Homo sapiens) [2] was “inactive”.
The matching figures for `CCOC(=O)c1cc2cc(-c3ccc(C)cc3)ccc2oc1=O`: 16% and 6%.
As to `CC(=O)c1cc2cc(-c3ccc(F)cc3)ccc2oc1=O`, the inhibition in the assay with 17β-HSD1 (Homo sapiens) [1] amounted to 59%; with 17β-HSD1 (Homo sapiens) [2] it was 15%.
The matching figures for `O=c1ccc2ccc(-c3ccc(Cl)cc3)cc2o1`: 9% and “inactive”.
Regarding `COc1ccc(-c2ccc3cc(C(C)=O)c(=O)oc3c2)cc1`, the inhibition stood at 86% with 17β-HSD1 (Homo sapiens) [1] and 48% in the assay on 17β-HSD1 (Homo sapiens) [2]. In addition, the inhibition result with 17β-HSD2 (Homo sapiens) [7], in the assay with 17β-HSD2 (Homo sapiens) [5] and in the assay with 17β-HSD2 (Homo sapiens) [6] was “inactive” throughout. In addition, the outcome in assay [3] and in assay [4] was inactive.
Take `O=c1ccc2cc(-c3ccc(O)cc3)ccc2o1`: the inhibition stood at 30% in the assay with 17β-HSD1 (Homo sapiens) [1] and 4% with 17β-HSD1 (Homo sapiens) [2].
On to `CC(=O)c1cc2ccc(-c3ccc(O)cc3)cc2oc1=O`, for which the inhibition in the assay on 17β-HSD1 (Homo sapiens) [1] was determined as 100%; in the assay on 17β-HSD1 (Homo sapiens) [2] it was 76%. The inhibition result in the assay with 17β-HSD2 (Homo sapiens) [7], in the assay with 17β-HSD2 (Homo sapiens) [5] and in the assay with 17β-HSD2 (Homo sapiens) [6] was “inactive” each time. The outcome in assay [3] and in assay [4] was inactive.
Consider `O=c1ccc2ccc(OS(=O)(=O)C(F)(F)F)cc2o1`, for which, in the assay with 17β-HSD1 (Homo sapiens) [1], the inhibition is 9%. Moreover, the inhibition result with 17β-HSD1 (Homo sapiens) [2] was “inactive”.
On to `CC(=O)c1cc2ccc(-c3ccc(C)cc3)cc2oc1=O`, for which the inhibition in the assay on 17β-HSD1 (Homo sapiens) [1] stood at 72%; with 17β-HSD1 (Homo sapiens) [2] it was 40%. Also, the inhibition result in the assay on 17β-HSD2 (Homo sapiens) [7] and in the assay on 17β-HSD2 (Homo sapiens) [5] was “inactive” each time.
`CCOC(=O)c1cc2ccc(OS(=O)(=O)C(F)(F)F)cc2oc1=O`: the inhibition result in the assay on 17β-HSD1 (Homo sapiens) [1] and in the assay on 17β-HSD1 (Homo sapiens) [2] was “inactive” in each case.
Turning to `COc1ccc2cc(C(C)=O)c(=O)oc2c1`, the inhibition turned out to be 25% in the assay with 17β-HSD1 (Homo sapiens) [1] and 23% with 17β-HSD1 (Homo sapiens) [2]. For the same compound, the inhibition result in the assay with 17β-HSD2 (Homo sapiens) [5] and with 17β-HSD2 (Homo sapiens) [6] was “inactive” each time.
In the case of `O=c1ccc2ccc(-c3ccccc3)cc2o1`, in the assay with 17β-HSD1 (Homo sapiens) [1], the inhibition came to 10%. Also, the inhibition result with 17β-HSD1 (Homo sapiens) [2] is “inactive”.
On the same counts, the results for `Cc1ccc(-c2ccc3oc(=O)ccc3c2)cc1` are “inactive” and “inactive”.
For `COc1ccc(-c2ccc3oc(=O)c(C(C)=O)cc3c2)cc1`, the inhibition entry in the assay with 17β-HSD1 (Homo sapiens) [1] and with 17β-HSD1 (Homo sapiens) [2] was “inactive” in each case.
